# Screens: PubChem BioAssay, several laboratories
# D1 mod: D1 dopamine receptor (human) allosteric modulation; B-score at 10 µM; 58,000 compounds, 5.9% hits; HEK293 D1, CRE-luciferase, dopamine EC30 potentiation; actives deviate in either direction; P21728;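 active means luminescence count or its row- and column-corrected plate score outside the 99.7% band of the plate's sample wells, on either side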
# RORa activator: activates the human nuclear receptor RORA | CHO-K1 Gal4-RORA LBD luciferase reporter, luminescence; percent increase over mock-subtracted basal signal | activation, % at 10 µM | 65,000 compounds, 1.5% hits;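 active means activation above the mean of all tested compounds plus 3 SD, cut at about 49% in these data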;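 further: 0% = DMSO-treated RORA cells and 100% = added signal equal to DMSO minus mock-transfected cells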
# Htt clearance: compounds clearing mutant huntingtin protein; HeLa Exon1htt(103Q)mCFP, aggregate imaging; zero = plate's median compound well; inhibition, % at 1.5 µM; 47,000 compounds, 0.42% hits;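 active means inhibition of aggregate fluorescence above about 70%, also judged a hit by eye on the cell image, limit read from the data, passing the limit was not always enough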;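 further: cells exposed to compound for three days before fixation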
# SF-1 act: activators of human nuclear receptor SF-1; Q13285; CHO-K1 Gal4-SF-1 LBD luciferase reporter; % increase over DMSO SF-1-specific signal; activation, % at 10 µM; 65,000 compounds, 1.9% hits; AID 522;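 active means activation above the mean activation of all tested compounds plus 3 SD, cut at about 50% in these data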
#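 material = CHO-K1 cells with Gal4–hSF-1 LBD chimera plus Gal4-driven luciferase | compound = 10 µM single point, 1% DMSO | incubation = 20 h compound exposure at 37 °C after 1 h cell settling | measured by = SteadyLite luciferase luminescence | evaluation = percent activation relative to DMSO median and mock-transfected background | control set = DMSO negative control and −SF1 background wells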
# M1 antag: M1 muscarinic receptor (rat) antagonism; B-score at 10 µM; P08482; AID 628; 64,000 compounds, 3.4% hits; CHO-M1 cells, Fluo-4 calcium, ACh EC80 antagonist mode; stronger effect = lower value;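 active means calcium fluorescence response, raw or row-and-column corrected B-score, differing from the plate sample mean either way at a set confidence level, mostly lower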
# Target sequence (P08482 whole entry, looked up): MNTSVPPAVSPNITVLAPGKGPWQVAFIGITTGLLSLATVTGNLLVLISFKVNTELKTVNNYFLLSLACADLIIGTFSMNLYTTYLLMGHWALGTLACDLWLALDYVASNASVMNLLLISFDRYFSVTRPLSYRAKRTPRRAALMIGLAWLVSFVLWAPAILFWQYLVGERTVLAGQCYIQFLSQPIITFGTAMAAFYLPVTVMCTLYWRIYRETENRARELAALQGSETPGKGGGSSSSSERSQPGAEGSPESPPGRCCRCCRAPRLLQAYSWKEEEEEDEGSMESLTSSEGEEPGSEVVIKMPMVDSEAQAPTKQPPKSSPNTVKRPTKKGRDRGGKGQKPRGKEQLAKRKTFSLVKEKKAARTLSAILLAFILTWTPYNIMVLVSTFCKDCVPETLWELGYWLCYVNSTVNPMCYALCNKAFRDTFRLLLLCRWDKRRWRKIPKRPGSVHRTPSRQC
# M1 ag: agonists of M1 muscarinic receptor; CHO-M1 cells, Fluo-4 calcium fluorescence, agonist mode; stronger effect = higher value; 64,000 compounds, 3% hits; B-score at 10 µM;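 active means fluorescence rise, raw or as B-score row- and column-corrected plate score, outside the 99.7% band of its plate's samples, either direction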
# * = called active by the depositor; x = no result given. Hits are enriched below; roughly 11% of the tested compounds scored in any of these assays.
SMILES,D1 mod,RORa activator,Htt clearance,SF-1 act,M1 antag,M1 ag
O=C(Nc1ccc2c(c1)oc1ccccc12)c1ccc(Br)o1,-0.0039,68*,-8,38,-1.4,-1.1
O=C(C1CCN(S(=O)(=O)N2CCC3(CC2)OCCO3)CC1)N1CCN(Cc2ccccc2)CC1,1.1,3,17,-2,-0.23,0.19
COc1cccc(C(=O)Nc2ccc(C)cc2)c1,-4.5*,28,62,17,-0.056,-0.037
CC(C)(C)c1cc(NC(=O)c2cccnc2)no1,x,37,78*,75*,-0.14,0
O=C(Nc1nc2c(s1)CCCC2)c1ccc2ncsc2c1,x,50*,x,38,0.076,0.0089
Cc1nnc(NC(=O)C2CCCO2)s1 (configuration not stated),x,-9,x,-11,-0.18,-0.45
CCCCNC(=O)c1sc(=S)n2c1[nH]c(=O)c1ccccc12,-2.1,-4,-17,4,-1.1,-0.72
O=C(CCNS(=O)(=O)c1cccc2nsnc12)Nc1ccc2c(c1)OCCO2,-0.62,-31,x,-16,-0.14,-0.0029
O=C(CSc1ccc(Cl)cc1Cl)N1CCC(c2nc3ccccc3s2)CC1,x,x,-18,x,x,x
O=c1c2ccccc2nc2c3ccccc3c(N3CCOCC3)nn12,-0.17,-6,x,8,-1.2,2.8*
O=C(C1CCC1)N1CCC(c2nc3c(nnn3Cc3c(F)cccc3Cl)c(=O)[nH]2)CC1,0.93,-19,x,-12,-1.9,-1.3
Cc1cc(C(=O)CN2C(=O)c3ccccc3S2(=O)=O)c(C)n1CC1CCCO1 (configuration not stated),-5.7*,-62,x,-32,0.67,-0.27
COCCCn1c(SCC(=O)N(C)C)nnc1-c1ccccc1,0.018,-2,x,8,0.25,0.096
O=C(CN1CCN(S(=O)(=O)c2ccc(Br)cc2)CC1)Nc1ccc2c(c1)OCO2,x,16,x,3,-2.1,-0.46
Cc1cccc(N2CCN(C(=O)CCCOc3ccccc3)CC2)c1C,-1.6,30,x,48,-0.54,-0.12
O=C(NCCN1CCCC1)c1ccc2c(=O)n(CCc3ccccc3)c(=O)[nH]c2c1,-3.7*,13,4,-3,-0.16,-1.3
Cc1ccc(-n2c(C)cc(C(=O)OCC(=O)N(C)C3CCS(=O)(=O)C3)c2C)cc1 (configuration not stated),0.13,-2,x,8,0.1,0.11
CC1(C)Cc2c(sc3nc(-c4cccs4)n(N)c(=O)c23)CO1,-1.1,-13,x,-28,-1.8*,5*
CCOC(=O)N1CCN(S(=O)(=O)c2ccc(C(=O)Nc3sc4c(c3C#N)CCC4)cc2)CC1,0.5,-3,-2,74*,0.054,-0.51
Cc1cc(C)cc(NC(=O)CCN2CC(C)OC(C)C2)c1 (configuration not stated),0.27,8,7,-18,-0.8,1.6
CCOC(=O)c1c(C)n(C)c2ccc(OCC(O)CN3C(=O)c4ccccc4S3(=O)=O)cc12 (configuration not stated),-0.032,-7,x,6,-0.81,7.2*
CN(C)c1ccc(NC(=O)c2ccc(COc3cccc(Cl)c3)o2)cc1,-0.25,73*,3,42,0.96,0
Cc1ccccc1C(=O)Nc1ccc(Br)cn1,0.035,67*,x,82*,-0.67,-0.053
Cc1ccc(-c2cc(C(=O)NCC3CCCO3)no2)cc1 (configuration not stated),-2,35,15,21,0.044,-0.6
COc1ccc(NC2CS(=O)(=O)CC2NCc2ccco2)cc1 (configuration not stated),-0.52,-5,x,7,-0.59,-1.1
SMILES,D1 mod,RORa activator,Htt clearance,SF-1 act,M1 antag,M1 ag
CCOC(=O)C(C(=O)OCC)[C@@H]1CS(=O)(=O)C[C@H]1C(C(=O)OCC)C(=O)OCC,-0.1,-5,x,-12,-2.4,0.58
CCSc1nnc(-c2cccc(S(=O)(=O)N(CC)CC)c2)n1Cc1ccccc1,-0.83,9,x,14,-1.6,10*
COCCn1c(C)cc(C(=O)CSc2nnc3ccccn23)c1C,-7.3*,-46,x,-30,0.12,-0.022
CN(C)c1nc(OCCOC(=O)COc2ccc(Cl)cc2Cl)nc(N(C)C)n1,-0.19,-22,x,-3,0.32,-1
O=C(c1ccc2c(c1)OCCO2)C1CCN(S(=O)(=O)c2ccc(F)cc2)CC1,1.2,1,x,-9,-0.8,1
Cn1ccnc1SCC(=O)Nc1ccc2ccccc2c1,-6.6*,48,x,22,0.24,0.047
CCN(CCCNC(=O)c1cn(CC)c2ccc(S(=O)(=O)N(C)C)cc2c1=O)c1cccc(C)c1,2.8,62*,4,10,-0.54,0.14
O=C(NC1CCCCC1)NC1(C(=O)N2CCN3CCCC3C2)CCCCC1 (configuration not stated),-3*,-23,54,4,-0.78,-0.025
O=C(Nc1nc2ccc(S(=O)(=O)N3CCCC3)cc2s1)c1cccs1,0.32,52*,x,37,-0.97,-1.4
CCn1c(NC2CCCCC2)nc2ccccc21,-3.4*,0,x,12,-1.2,-0.55
Cc1ccc(S(=O)(=O)NCc2ccc(C(=O)N3CCN(c4ccccn4)CC3)cc2)cc1,x,12,20,-8,2.4*,4
CCCOc1ccc(C(=O)Nc2ccc(N(C)C)cc2)cc1,-0.53,56*,x,30,-0.0093,-0.54
COc1ccc(-c2noc(CCCC(=O)O)n2)cc1,-5.5*,-68,x,-57,-0.26,-0.53
c1ccc(CCc2nc(-c3ccccn3)no2)cc1,-0.43,54*,x,35,0.88,-0.075
NC(=O)CNC1CC(=O)N(CCc2ccccc2)C1=O (configuration not stated),x,x,x,x,0.48,0.12
Clc1cccc2sc(N3CCCC3)nc12,-6.5*,22,5,50*,-0.36,0.84
O=C(C1CCCN(Cc2ccccc2)C1)N1CCCCC1 (configuration not stated),x,x,-316,x,x,x
Cc1cc(C)c2c(=O)[nH]n(C3CC(C)N(C)CC3C)c2n1 (configuration not stated),-1.9*,-10,x,-20,-0.78,1.3
Nc1ccc(-n2c(N)c(C(=O)NCc3ccc4c(c3)OCO4)c3nc4ccccc4nc32)cc1,-1,20,x,-32,0.4,-0.65
CCOc1cc(N2CCOCC2)c(OCC)cc1NS(=O)(=O)c1ccc(Cl)s1,-0.41,79*,x,19,-1.1,0.12
O=C1NC(c2cccs2)Nc2sc3c(c21)CCCC3 (configuration not stated),0.044,21,12,70*,0.12,-0.75
C=CCSc1nc(C)c(CC(=O)OCC(C)C)c(=O)[nH]1,0.031,3,x,-1,0.44,-0.32
COc1ccc(S(=O)(=O)N(C)CC(=O)O)c2ccccc12,-0.23,1,-58,-2,-0.062,-0.4
CCCCOc1ccc(-c2nnn(C(C)C(=O)OCC)n2)cc1 (configuration not stated),-0.44,-12,31,8,-0.056,0.0073
Cc1cc2nc(-c3cccnc3SCC(=O)NCc3ccco3)[nH]c2cc1C,-3.9*,-8,-21,20,0.0068,-0.34
COCCNC(=O)c1cc2sc3ccccc3c2s1,-1.4,61*,-14,50*,-0.76,-0.4
COc1ccc(-n2ncc3c(N4CCC(C)CC4)ncnc32)cc1,-5.8*,-12,x,-1,0.35,0.00039
CCOC(=O)Nc1c(C)n(C)n(-c2ccccc2)c1=O,2,-9,x,-8,-1.3,1.3
Cc1ccc(-c2cc(C(=O)NCc3cccnc3)no2)cc1,0.056,14,63,22,0.033,0.11
CCCCn1c(=O)[nH]c(=O)c2c1nc(CN1C(=O)c3ccccc3S1(=O)=O)n2CCC,9.8*,-1,x,-14,0.47,-0.41
